Measurements published in ChEMBL document CHEMBL4000161, “Rearranged 6/6/5/6-Fused Triterpenoid Acids from the Stems of Kadsura coccinea” (J Nat Prod, 2016).

Legend:
Assay type in all cases: functional, cell-based
[1] = system: SW480; test: Cytotoxicity against human SW480 cells assessed as decrease in cell viability after 48 hrs by MTS assay; conditions: SW480, 48 h
Procedure, shortened: (§1)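 Cells kept in RPMI-1640 or DMEM with 10% FBS, 37 °C, 5% CO2. Seeded at 1 × 10^5 cells/mL; adherent lines left 12 h to attach, suspension cells (HL-60) seeded just before dosing. Triplicate wells at various concentrations for 48 h; MTS then 4 h at 37 °C; lysis in 20% SDS/50% DMF; OD 490 nm. IC50 by Reed and Muench method.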

[2] = system: SMMC-7721; test: Cytotoxicity against human SMMC7721 cells assessed as decrease in cell viability after 48 hrs by MTS assay; conditions: SMMC-7721, 48 h; procedure, shortened: as §1
[3] = system: A549; test: Cytotoxicity against human A549 cells assessed as decrease in cell viability after 48 hrs by MTS assay; conditions: A549, 48 h; procedure, shortened: as §1
[4] = system: HeLa; test: Cytotoxicity against human HeLa cells assessed as decrease in cell viability after 48 hrs by MTS assay; procedure, shortened: as §1
[5] = system: MCF7; test: Cytotoxicity against human MCF7 cells assessed as decrease in cell viability after 48 hrs by MTS assay; conditions: MCF7, 48 h; procedure, shortened: as §1
[6] = system: HL-60; test: Cytotoxicity against human HL60 cells assessed as decrease in cell viability after 48 hrs by MTS assay; conditions: HL-60, 48 h; procedure, shortened: as §1

Measured: IC50

C=C1[C@@H]([C@H](C)C[C@@H]2C=C(C)C(=O)O2)CC[C@@]2(C)C3=CC[C@H]4C(C)(C)[C@H](O)CC[C@]4(C)[C@@H]3C[C@@H]12
25.4 µM: [1]
> 40 µM: [2] | [3]
13.6 µM: [5]
18.6 µM: [4]
7.36 µM: [6]

C=C1[C@@H]([C@H](C)C[C@@H](O)/C=C(\C)C(=O)O)CC[C@@]2(C)C3=CC[C@H]4C(C)(C)[C@H](OC(C)=O)CC[C@]4(C)[C@@H]3C[C@@H]12
> 10 µM: [1] | [2] | [3] | [4] | [5] | [6]

C=C1[C@@H]([C@H](C)CC/C=C(/C)C(=O)O)CC[C@@]2(C)C3=CC[C@H]4C(C)(C)C(=O)CC[C@]4(C)[C@@H]3C[C@@H]12
> 10 µM: [1] | [2] | [3] | [4] | [5] | [6]

C/C(=C/CC[C@@H](C)C1=C(CO)[C@@H]2C[C@@H]3C(=CC[C@H]4C(C)(C)C(=O)CC[C@]34C)[C@]2(C)CC1)C(=O)O
> 10 µM: [1] | [2] | [3] | [4] | [5] | [6]

CC(=O)O[C@@H]1CC[C@]2(C)[C@@H]3C[C@H]4[C@@](C)(O)[C@@H]([C@H](C)CC/C=C(/C)C(=O)O)CC[C@@]4(C)C3=CC[C@H]2C1(C)C
> 10 µM: [1] | [2] | [3] | [4] | [5] | [6]

CC(=O)O[C@@H]1CC[C@]2(C)[C@@H]3C[C@H]4C(CO)=C([C@H](C)CC/C=C(/C)C(=O)O)CC[C@@]4(C)C3=CC[C@H]2C1(C)C
> 10 µM: [1] | [2] | [3] | [4] | [5] | [6]

C=C1[C@@H]([C@H](C)CC/C=C(/C)C(=O)O)CC[C@@]2(C)C3=CC[C@H]4C(C)(C)[C@@H](O)CC[C@]4(C)[C@@H]3C[C@@H]12
> 10 µM: [1] | [2] | [3] | [4] | [5] | [6]

C=C1[C@@H]([C@H](C)CC(=O)/C=C(\C)C(=O)O)CC[C@@]2(C)C3=CC[C@H]4C(C)(C)[C@H](OC(C)=O)CC[C@]4(C)[C@@H]3C[C@@H]12
7.77 µM: [4]
13 µM: [3]
5.99 µM: [1]
3.11 µM: [6]
11.6 µM: [2]
4.61 µM: [5]

C=C1[C@@H]([C@H](C)C[C@H]2C=C(C)C(=O)O2)CC[C@@]2(C)C3=CC[C@H]4C(C)(C)[C@H](O)CC[C@]4(C)[C@@H]3C[C@@H]12
12.3 µM: [4]
20.1 µM: [1]
27.1 µM: [3]
10.4 µM: [6]
15.6 µM: [5]
25 µM: [2]

CC(=O)O[C@@H]1CC[C@]2(C)[C@@H]3C[C@H]4C(C=O)=C([C@H](C)CC/C=C(/C)C(=O)O)CC[C@@]4(C)C3=CC[C@H]2C1(C)C
> 10 µM: [1] | [2] | [3] | [4] | [5] | [6]

C=C1[C@@H]([C@H](C)CC/C=C(/C)C(=O)O)CC[C@@]2(C)C3=CC[C@H]4C(C)(C)[C@H](O)CC[C@]4(C)[C@@H]3C[C@@H]12
> 10 µM: [1] | [2] | [3] | [4] | [5] | [6]

C=C1[C@@H]([C@H](C)CC/C=C(/C)C(=O)O)CC[C@@]2(C)C3=CC(=O)[C@H]4C(C)(C)[C@H](OC(C)=O)CC[C@]4(C)[C@@H]3C[C@@H]12
> 10 µM: [1] | [2] | [3] | [4] | [5] | [6]

CC(=O)O[C@@H]1CC[C@]2(C)[C@@H]3CC4=C(CO)[C@@H]([C@H](C)CC/C=C(/C)C(=O)O)CC[C@@]4(C)C3=CC[C@H]2C1(C)C
> 10 µM: [1] | [2] | [3] | [4] | [5] | [6]

C=C1[C@@H]([C@H](C)CC/C=C(/C)C(=O)O)CC[C@]2(C)[C@H]1C[C@H]1[C@@]3(C)CCC(=O)C(C)(C)[C@@H]3C[C@@H]3O[C@@]312
> 10 µM: [1] | [2] | [3] | [4] | [5] | [6]

CC(=O)O[C@H]1C(=O)[C@@]2(C)[C@H]([C@H](OC(=O)c3ccccc3)[C@]3(O)C[C@H](OC(=O)[C@H](O)[C@@H](NC(=O)c4ccccc4)c4ccccc4)C(C)=C1C3(C)C)[C@]1(OC(C)=O)CO[C@@H]1C[C@@H]2O [PACLITAXEL]
< 0.008 µM: [1] | [2] | [3] | [4] | [5] | [6]
